Measurements as given in ChEMBL document CHEMBL1156653, “Bioactive asterric acid derivatives from the Antarctic ascomycete fungus Geomyces sp” (J Nat Prod, 2008).
In brackets after ≈: the same amount, converted by molar mass.

Columns and labels:
Assay type in all cases: functional, organism-based
[1] = test system: Aspergillus fumigatus; experiment: Antifungal activity against Aspergillus fumigatus ATCC 10894
Method in brief: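 A. fumigatus grown on potato dextrose agar, then in broth at 28 °C for 48 h. Final inoculum was 10^4 mycelial fragments/mL in PDB. Samples were 10 mg/mL DMSO stocks, serially diluted and tested in triplicate. A595 was read after incubation. IC50 came from the inhibition-rate vs concentration plot. MIC was the lowest concentration giving complete growth inhibition.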

[2] = test system: Staphylococcus aureus; experiment: Antimicrobial activity against Staphylococcus aureus ATCC 6538
Method in brief: (§1)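 Bacteria grown on Mueller-Hinton agar, then in broth at 37 °C for 24 h. Final suspension was 10^6 cells/mL in MHB. Samples were 10 mg/mL DMSO stocks, serially diluted and tested in triplicate. Absorbance at 595 nm was read after incubation. IC50 came from plotting inhibition rate vs concentration. MIC was the lowest concentration completely inhibiting growth.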

[3] = test system: Streptococcus pneumoniae; experiment: Antimicrobial activity against Streptococcus pneumoniae CGMCC 1.1692; method in brief: as §1
[4] = test system: Escherichia coli; experiment: Antimicrobial activity against Escherichia coli CGMCC 1.2340; method in brief: as §1

SMILES	IC50 [1] [µM]	IC50 [2] [µM]	IC50 [3] [µM]	IC50 [4] [µM]	MIC [1] [µM]	MIC [2] [µM]	MIC [3] [µM]	MIC [4] [µM]
CCCCOC(=O)c1c(O)cc(C)cc1Oc1c(OC)cc(O)cc1C(=O)OC [BUTYL ASTERRATE]	> 50	> 50	> 50	> 50	–	–	–	–
CCOC(=O)c1c(O)cc(C)cc1Oc1c(OC)cc(O)cc1C(=O)OC [ETHYL ASTERRATE]	> 50	> 50	> 50	> 50	–	–	–	–
OC(Cn1cncn1)(Cn1cncn1)c1ccc(F)cc1F [FLUCONAZOLE]	7.35	–	–	–	163 (≈ 50 µg/mL)	–	–	–
COC(=O)c1cc(OC(=O)c2c(O)cc(C)cc2Oc2c(OC)cc(O)cc2C(=O)OC)cc(OC)c1Oc1cc(C)cc(O)c1C(=O)OC [GEOMYCIN A]	> 50	> 50	> 50	> 50	–	–	–	–
COC(=O)c1cc(OC(=O)c2c(O)cc(C)cc2Oc2c(OC)cc(O)cc2C(=O)OC)cc(OC)c1Oc1cc(C)cc(O)c1C(=O)O [GEOMYCIN B]	0.86	–	–	–	29.5 (≈ 20 µg/mL)	–	–	–
COC(=O)C1=CC(=O)C=C(OC)[C@]12Oc1cc(C)cc(OC(=O)c3c(O)cc(C)cc3Oc3c(OC)cc(O)cc3C(=O)OC)c1C2=O [GEOMYCIN C]	–	17.3	36.2	12.9	–	75.8 (≈ 50.1 µg/mL)	152 (≈ 100 µg/mL)	30.3 (≈ 20 µg/mL)
CN[C@@H]1[C@H](O[C@H]2[C@H](O[C@H]3[C@H](O)[C@@H](O)[C@H](N=C(N)N)[C@@H](O)[C@@H]3N=C(N)N)O[C@@H](C)[C@]2(O)C=O)O[C@@H](CO)[C@H](O)[C@H]1O [STREPTOMYCIN]	–	–	–	1.05	–	–	–	11.2 (≈ 6.51 µg/mL)
